Test results published in ChEMBL document CHEMBL2150936, “Anticancer activity of small amphipathic β²,²-amino acid derivatives” (Eur J Med Chem, 2012).

What was measured:
SK-MEL-28 = test: Cytotoxicity against human SK-MEL-28 cells after 4 hrs by MTT assay; assay type: functional, cell-based; details: SK-MEL-28, 4 h
SK-OV-3 = test: Cytotoxicity against human SKOV3 cells after 4 hrs by MTT assay; assay type: functional, cell-based; details: SK-OV-3, 4 h
SNB-75 = test: Cytotoxicity against human SNB75 cells after 4 hrs by MTT assay; assay type: functional, cell-based; details: SNB-75, 4 h
SF-295 = test: Cytotoxicity against human SF295 cells after 4 hrs by MTT assay; assay type: functional, cell-based; details: SF-295, 4 h
NCI-H522 = test: Cytotoxicity against human NCI-H522 cells after 4 hrs by MTT assay; assay type: functional, cell-based; details: NCI-H522, 4 h
NCI-H322M = test: Cytotoxicity against human NCI-H322M cells after 4 hrs by MTT assay; assay type: functional, cell-based
HL-60 = test: Cytotoxicity against human HL60 cells after 4 hrs by MTT assay; assay type: functional, cell-based; details: HL-60, 4 h
COLO 205 = test: Cytotoxicity against human COLO205 cells after 4 hrs by MTT assay; assay type: functional, cell-based; details: COLO 205, 4 h
Ramos [1] = test: Selectivity index, ratio of EC50 for human RBC to IC50 for human Ramos cells; assay type: functional
How it was run: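 Ramos IC50 came from a 4 h MTT assay: cells at 4 × 10^5 cells/ml in serum-free RPMI-1640, compounds added at once, 37 °C, 2 h MTT, read at 590 nm. RBC EC50 came from hemoglobin release at 405 nm: 1% v/v washed human erythrocytes in PBS, 1 h at 37 °C, Triton X-100 reference. SI = RBC EC50 / Ramos IC50.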

SNB-19 = test: Cytotoxicity against human SNB19 cells after 4 hrs by MTT assay; assay type: functional, cell-based; details: SNB-19, 4 h
SK-MEL-5 = test: Cytotoxicity against human SK-MEL-5 cells after 4 hrs by MTT assay; assay type: functional, cell-based; details: SK-MEL-5, 4 h
Ramos [2] = test: Selectivity index, ratio of EC50 for human MRC5 cells to IC50 for human Ramos cells; assay type: functional
How it was run: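 Ramos cells were seeded at 4 × 10^5 cells/ml in serum-free RPMI-1640, and compounds in RPMI-1640 were added at once. MRC-5 fibroblasts were seeded at 1 × 10^5 cells/ml in MEM with 10% FBS, grown overnight, and the medium was then replaced with compound. Both were incubated 4 h at 37 °C, 5% CO2, then given MTT for 2 h. Formazan was dissolved in acidic isopropanol and read at 590 nm. Survival was expressed relative to the untreated medium control. SI = MRC-5 EC50 / Ramos IC50.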

CCRF-CEM = test: Cytotoxicity against human CCRF-CEM cells after 4 hrs by MTT assay; assay type: functional, cell-based
UACC-257 = test: Cytotoxicity against human UACC257 cells after 4 hrs by MTT assay; assay type: functional, cell-based; details: UACC-257, 4 h
MOLT-4 = test: Cytotoxicity against human MOLT4 cells after 4 hrs by MTT assay; assay type: functional, cell-based; details: MOLT-4, 4 h
PC-3 = test: Cytotoxicity against human PC3 cells after 4 hrs by MTT assay; assay type: functional, cell-based; details: PC-3, 4 h
M14 = test: Cytotoxicity against human M14 cells after 4 hrs by MTT assay; assay type: functional, cell-based; details: M14, 4 h
HOP-62 = test: Cytotoxicity against human HOP62 cells after 4 hrs by MTT assay; assay type: functional, cell-based; details: HOP-62, 4 h
UACC-62 = test: Cytotoxicity against human UACC62 cells after 4 hrs by MTT assay; assay type: functional, cell-based; details: UACC-62, 4 h
HT-29 = test: Cytotoxicity against human HT-29 cells after 4 hrs by MTT assay; assay type: functional, cell-based; details: HT-29, 4 h
Malme-3M = test: Cytotoxicity against human MALME-3M cells after 4 hrs by MTT assay; assay type: functional, cell-based
OVCAR-3 = test: Cytotoxicity against human OVCAR3 cells after 4 hrs by MTT assay; assay type: functional, cell-based; details: OVCAR-3, 4 h
RXF 393 = test: Cytotoxicity against human RXF393 cells after 4 hrs by MTT assay; assay type: functional, cell-based; details: RXF 393, 4 h
Ramos [3] = test: Cytotoxicity against human Ramos cells after 4 hrs by MTT assay; assay type: functional, cell-based
How it was run: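 Ramos Burkitt's lymphoma cells, kept in suspension in RPMI 1640 with 10% FBS, were seeded at 4 × 10^5 cells/ml in serum-free RPMI 1640. Compounds in RPMI-1640 were added immediately, then 4 h at 37 °C, 5% CO2. MTT was added for a further 2 h, formazan dissolved in acidic isopropanol (0.04 N HCl), and A590 read. Survival was calculated against untreated medium control; 1% Triton X-100 served as positive control.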

786-0 = test: Cytotoxicity against human 786-0 cells after 4 hrs by MTT assay; assay type: functional, cell-based; details: 786-0, 4 h
OVCAR-4 = test: Cytotoxicity against human OVCAR4 cells after 4 hrs by MTT assay; assay type: functional, cell-based; details: OVCAR-4, 4 h
MRC5 = test: Cytotoxicity against human MRC5 cells after 4 hrs by MTT assay; assay type: cell-based; details: MRC5, 4 h
How it was run: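 MRC-5 embryonic lung fibroblast monolayers in MEM with 10% FBS were seeded at 1 × 10^5 cells/ml, grown overnight, then medium was replaced with compound solution. Exposure was 4 h at 37 °C, 5% CO2, then MTT for 2 h. Formazan was dissolved in acidic isopropanol (0.04 N HCl) and absorbance read at 590 nm. Background-corrected viability was taken relative to medium-only control, with Triton X-100 as positive control.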

OVCAR-5 = test: Cytotoxicity against human OVCAR5 cells after 4 hrs by MTT assay; assay type: functional, cell-based; details: OVCAR-5, 4 h
[4] = read-out: LC50 (the source's name)

Work on `NCCNC(=O)C(CN)(Cc1ccc2ccccc2c1)Cc1ccc2ccccc2c1` yielded an IC50 (SK-MEL-28) of 3.47 µM, a TGI (SK-MEL-28) of 3.47 µM and a CC50 (SK-MEL-28; [4]) of 5.89 µM. It also gave an IC50 (SK-OV-3) of 3.02 µM, a TGI (SK-OV-3) of 3.02 µM and a CC50 (SK-OV-3; [4]) of 5.5 µM. It also gave an IC50 (SNB-75) of 2.75 µM, a TGI (SNB-75) of 2.69 µM and a CC50 (SNB-75; [4]) of 5.25 µM. The IC50 (SF-295) was 2.51 µM, the TGI (SF-295) was 2.69 µM and the CC50 (SF-295; [4]) was 5.75 µM. For the same compound, the IC50 (NCI-H522) was 3.09 µM, the TGI (NCI-H522) was 3.24 µM and the CC50 (NCI-H522; [4]) was 6.46 µM. It also gave an IC50 (NCI-H322M) of 3.09 µM, a TGI (NCI-H322M) of 2.88 µM and a CC50 (NCI-H322M; [4]) of 5.89 µM. It also gave an IC50 (HL-60) of 0.48 µM, a TGI (HL-60) of 1.38 µM and an IC50 (COLO 205) of 0.34 µM. For the same compound, the TGI (COLO 205) was 0.35 µM, the CC50 (COLO 205; [4]) was 0.69 µM and the “Selectivity Index” value (Ramos [1]) was 112. For the same compound, the IC50 (SNB-19) was 2.95 µM, the TGI (SNB-19) was 3.02 µM and the CC50 (SNB-19; [4]) was 5.62 µM. For the same compound, the IC50 (SK-MEL-5) was 2.82 µM, the TGI (SK-MEL-5) was 3.02 µM and the CC50 (SK-MEL-5; [4]) was 5.62 µM. For the same compound, the “Selectivity Index” value (Ramos [2]) was 5.4, the IC50 (CCRF-CEM) was 2.24 µM and the TGI (CCRF-CEM) was 3.39 µM. The CC50 (CCRF-CEM; [4]) was 9.12 µM, the IC50 (UACC-257) was 3.39 µM and the TGI (UACC-257) was 3.39 µM. It also gave a CC50 (UACC-257; [4]) of 5.89 µM, an IC50 (MOLT-4) of 1.41 µM and a TGI (MOLT-4) of 2.69 µM. It also gave an IC50 (PC-3) of 3.09 µM, a TGI (PC-3) of 3.31 µM and a CC50 (PC-3; [4]) of 6.61 µM. It also gave an IC50 (M14) of 3.16 µM, a TGI (M14) of 3.24 µM and a CC50 (M14; [4]) of 6.03 µM. It also gave an IC50 (HOP-62) of 2.82 µM, a TGI (HOP-62) of 2.88 µM and a CC50 (HOP-62; [4]) of 5.62 µM. For the same compound, the IC50 (UACC-62) was 3.31 µM, the TGI (UACC-62) was 3.31 µM and the CC50 (UACC-62; [4]) was 5.75 µM. It also gave an IC50 (HT-29) of 0.41 µM, a TGI (HT-29) of 1.02 µM and a CC50 (HT-29; [4]) of 4.07 µM. The IC50 (Malme-3M) was 3.89 µM, the TGI (Malme-3M) was 3.8 µM and the CC50 (Malme-3M; [4]) was 7.24 µM. The IC50 (OVCAR-3) was 2.82 µM, the TGI (OVCAR-3) was 2.88 µM and the CC50 (OVCAR-3; [4]) was 5.62 µM. It also gave an IC50 (RXF 393) of 2.69 µM, a TGI (RXF 393) of 2.69 µM and a CC50 (RXF 393; [4]) of 5.5 µM. It also gave an IC50 (Ramos [3]) of 4.1 µM, an IC50 (786-0) of 3.16 µM and a TGI (786-0) of 3.31 µM. The CC50 (786-0; [4]) was 6.31 µM, the IC50 (OVCAR-4) was 2.82 µM and the TGI (OVCAR-4) was 2.82 µM. The CC50 (OVCAR-4; [4]) was 5.37 µM, the EC50 (MRC5) was 22 µM and the IC50 (OVCAR-5) was 2.95 µM. The TGI (OVCAR-5) was 3.02 µM and the CC50 (OVCAR-5; [4]) was 5.75 µM.
